One may read the MIC as the lowest concentration that inhibits growth of the organism.

The record followed here is ChEMBL document CHEMBL1137210, “DNA binding ligands with improved in vitro and in vivo potency against drug-resistant Staphylococcus aureus” (2004).

In brackets after ≈: the same amount, converted by molar mass. Where only a bound is given, the exact number is not on record here.

Type in all cases: functional
Assay [1] concerns Staphylococcus aureus. The experiment in a line: Minimum inhibitory concentration required for antibacterial activity against methicillin-resistant Staphylococcus aureus with 2% human plasma albumin. In a few lines: (§1)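 MRSA ATCC 27660, with 2% human plasma albumin added to the test medium during MIC determination.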
For assay [2], the system named is Staphylococcus aureus. Put plainly: Minimum inhibitory concentration required for antibacterial activity against methicillin-resistant Staphylococcus aureus 27660.
For assay [3], the system named is Staphylococcus aureus. The experiment in a line: Minimum inhibitory concentration required for antibacterial activity against methicillin-susceptible Staphylococcus aureus 13709.
For assay [4], the system named is Mus musculus. Put plainly: No. of mice survived infected intraperitoneally with methicillin-resistant Staphylococcus aureus after 5 days of treatment at a dose of 1 mg/kg (Total mice tested 5). In a few lines: (§2)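 Mouse peritonitis model: intraperitoneal infection with a 5–10 × LD50 inoculum of MRSA ATCC 27660. A single intravenous dose was given 1 h post-infection, alongside vehicle and vancomycin controls. Animals were monitored for 5 days, with survival as the primary endpoint; 5 mice per dose group.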

The test system of assay [5] is Mus musculus. The experiment in a line: No. of mice survived infected intraperitoneally with methicillin-resistant Staphylococcus aureus after 5 days of treatment at a dose of 3 mg/kg (Total mice tested 5). An outline of the steps: as §2
Assay [6] relates to Mus musculus. Put plainly: No. of mice survived infected intraperitoneally with methicillin-resistant Staphylococcus aureus after 5 days of treatment at a dose of 10 mg/kg (Total mice tested 5). In a few lines:
as §2

Assay [7] has as its system Mus musculus. Put plainly: No. of mice survived infected intraperitoneally with methicillin-resistant Staphylococcus aureus after 5 days of treatment at a dose of 25 mg/kg (Total mice tested 5). The conditions noted are these: route intravenous. An outline of the steps:
as §2

Assay [8] concerns Staphylococcus aureus. The experiment in a line: Minimum inhibitory concentration required for antibacterial activity against methicillin-susceptible Staphylococcus aureus 13709; value ranges from <0.03-0.06.
Assay [9] concerns Staphylococcus aureus. The experiment in a line: Minimum inhibitory concentration required for antibacterial activity against methicillin-resistant Staphylococcus aureus 27660; value ranges from 0.03-0.06.
The subject of assay [10] is Staphylococcus aureus. The experiment in a line: Minimum inhibitory concentration required for antibacterial activity against methicillin-resistant Staphylococcus aureus with 2% human plasma albumin; value ranges from 0.25-1. In a few lines: as §1
Another assay relates to Enterococcus faecium. Put plainly: Minimum inhibitory concentration required for antibacterial activity against vancomycin-resistant Enterococcus faecium 51559.
The next assay has as its system Streptococcus pneumoniae. Put plainly: Minimum inhibitory concentration required for antibacterial activity against penicillin-resistant Streptococcus pneumoniae 51422.
Assay [11] concerns Staphylococcus aureus. The experiment in a line: Minimum inhibitory concentration required for antibacterial activity against methicillin-resistant Staphylococcus aureus with 2% human plasma albumin; value ranges from 0.13-1. An outline of the steps: as §1
Assay [12] concerns Staphylococcus aureus. Put plainly: Minimum inhibitory concentration required for antibacterial activity against vancomycin-resistant Staphylococcus aureus HMC3.
The subject of assay [13] is Staphylococcus aureus. Put plainly: Minimum inhibitory concentration required for antibacterial activity against methicillin-resistant Staphylococcus aureus with 2% human plasma albumin; value ranges from 0.13-0.25. In a few lines:
as §1

Assay [14] relates to Staphylococcus aureus. The experiment in a line: Minimum inhibitory concentration required for antibacterial activity against methicillin-resistant Staphylococcus aureus 27660; value ranges from 0.25-0.5.
Assay [15] concerns Staphylococcus aureus. Put plainly: Minimum inhibitory concentration required for antibacterial activity against methicillin-susceptible Staphylococcus aureus 13709; value ranges from 0.13-0.06.
Assay [16] deals with Staphylococcus aureus. The experiment in a line: Minimum inhibitory concentration required for antibacterial activity against methicillin-resistant Staphylococcus aureus with 2% human plasma albumin; value ranges from 1-2. An outline of the steps:
as §1

Assay [17] deals with Staphylococcus aureus. The experiment in a line: Minimum inhibitory concentration required for antibacterial activity against methicillin-resistant Staphylococcus aureus with 4% human plasma albumin. An outline of the steps: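 MIC against MRSA determined with 4% human plasma albumin present in the test medium.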
Assay [18] concerns Staphylococcus aureus. Put plainly: Minimum inhibitory concentration required for antibacterial activity against methicillin-resistant Staphylococcus aureus 27660; value ranges from 0.06-0.13.
For assay [19], the system named is Staphylococcus aureus. Put plainly: Minimum inhibitory concentration required for antibacterial activity against methicillin-susceptible Staphylococcus aureus 13709; value ranges from 0.03-0.06.
[20] abbreviates: Staphylococcus aureus, Plasma, read-out: MIC.

Take `Cn1cc(NC(=O)c2ccc(NC(=O)c3cc(NC(=O)c4cc5ccccc5cn4)cn3C)cc2)cc1C(=O)NCCN1CCN(CCO)CC1`: the MIC with Staphylococcus aureus [1] (setting [20]) was greater than 32 µg/mL; against Staphylococcus aureus [2], 16 µg/mL (≈ 23.1 µM); with Staphylococcus aureus [3], 32 µg/mL (≈ 46.3 µM).

Consider `COC1CCN(CCNC(=O)c2cc(NC(=O)c3ccc(NC(=O)c4cc(NC(=O)c5cc6ccccc6cn5)cn4C)cc3)cn2C)CC1`, for which the MIC with Staphylococcus aureus [1] (setting [20]) stood at 8 µg/mL (≈ 11.8 µM); against Staphylococcus aureus [2] it was 1 µg/mL (≈ 1.48 µM); against Staphylococcus aureus [3] it was 1 µg/mL (≈ 1.48 µM).

Turning to `Cn1cc(NC(=O)c2cc3ccccc3cn2)cc1C(=O)Nc1ccc(C(=O)Nc2cn(C)c(C(=O)NCCN3CCC(O)CC3)n2)cc1`, the Efficacy in the assay with Mus musculus [4] was determined as 0; in the assay on Mus musculus [5], 2; in the assay with Mus musculus [6], 5; in the assay with Mus musculus [7], 5. In addition, the minimal inhibitory concentration (MIC) against Staphylococcus aureus [8] was 0.06 µg/mL (≈ 0.0904 µM); in the assay on Staphylococcus aureus [9], 0.06 µg/mL (≈ 0.0904 µM); against Staphylococcus aureus [10], 1 µg/mL (≈ 1.51 µM).

As to `Cn1cc(NC(=O)c2ccc(NC(=O)c3nc(NC(=O)c4cc5ccccc5cn4)cn3C)cc2)nc1C(=O)NCCN1CCOCC1`, the minimum inhibitory concentration (MIC) in the assay with Staphylococcus aureus [1] (setting [20]) came to 1 µg/mL (≈ 1.54 µM); in the assay on Enterococcus faecium it was 0.13 µg/mL (≈ 0.2 µM); with Staphylococcus aureus [2], 0.06 µg/mL (≈ 0.0922 µM); against Streptococcus pneumoniae, 0.25 µg/mL (≈ 0.384 µM); in the assay on Staphylococcus aureus [3] it was 0.13 µg/mL (≈ 0.2 µM).

In the case of `Cn1cc(NC(=O)c2ccc(NC(=O)c3nc(NC(=O)c4cc5ccccc5cn4)cn3C)cc2)cc1C(=O)NCCN1CCOCC1`, the MIC is 32 µg/mL (≈ 49.3 µM) with Staphylococcus aureus [1] (setting [20]); 0.5 µg/mL (≈ 0.77 µM) against Enterococcus faecium; 16 µg/mL (≈ 24.6 µM) with Staphylococcus aureus [2]; 0.5 µg/mL (≈ 0.77 µM) against Streptococcus pneumoniae; 2 µg/mL (≈ 3.08 µM) in the assay on Staphylococcus aureus [3].

For the compound `Cn1cc(NC(=O)c2cc3cc4c(cc3s2)OCO4)cc1C(=O)Nc1ccc(C(=O)Nc2cn(C)c(C(=O)NCCN3CCC(O)CC3)n2)cc1`, the Efficacy in the assay with Mus musculus [4] is recorded as 3; with Mus musculus [5] it was 4. Besides, the minimum inhibitory concentration (MIC) against Staphylococcus aureus [11] came to 1 µg/mL (≈ 1.4 µM); against Staphylococcus aureus [12] it was 0.008 µg/mL (≈ 0.0112 µM); against Staphylococcus aureus [2], 0.008 µg/mL (≈ 0.0112 µM); with Staphylococcus aureus [3], 0.008 µg/mL (≈ 0.0112 µM).

`COC1CCN(CCNC(=O)c2nc(NC(=O)c3ccc(NC(=O)c4cc(NC(=O)c5cc6ccccc6cn5)cn4C)cc3)cn2C)CC1` had an Efficacy with Mus musculus [7] of 2. Also, the values for the MIC against Staphylococcus aureus [2], in the assay on Staphylococcus aureus [3] and in the assay with Staphylococcus aureus [13] were 0.03 µg/mL (≈ 0.0443 µM), 0.03 µg/mL (≈ 0.0443 µM) and 0.25 µg/mL (≈ 0.369 µM), respectively.

Regarding `COCCN(CCNC(=O)c1nc(NC(=O)c2ccc(NC(=O)c3cc(NC(=O)c4cc5ccccc5cn4)cn3C)cc2)cn1C)CCOC`, in the assay on Mus musculus [7], the Efficacy is recorded as 0. Further, the minimal inhibitory concentration (MIC) against Staphylococcus aureus [14] was 0.5 µg/mL (≈ 0.719 µM); against Staphylococcus aureus [15], 0.13 µg/mL (≈ 0.187 µM); with Staphylococcus aureus [16] it was 2 µg/mL (≈ 2.87 µM).

Turning to `Cn1cc(NC(=O)c2cc3ccccc3cn2)cc1C(=O)Nc1ccc(C(=O)Nc2cn(C)c(C(=O)NCCN3CCN(CCO)CC3)n2)cc1`, the Efficacy with Mus musculus [7] was 5. In addition, the MIC turned out to be 1 µg/mL (≈ 1.44 µM) in the assay on Staphylococcus aureus [1] (setting [20]), 0.06 µg/mL (≈ 0.0866 µM) against Staphylococcus aureus [2] and 0.06 µg/mL (≈ 0.0866 µM) against Staphylococcus aureus [3].

With `COCCN(CCNC(=O)c1cc(NC(=O)c2ccc(NC(=O)c3cc(NC(=O)c4cc5ccccc5cn4)cn3C)cc2)cn1C)CCOC`, the minimum inhibitory concentration (MIC) in the assay with Staphylococcus aureus [1] (setting [20]) came out at 32 µg/mL (≈ 46.1 µM); in the assay with Staphylococcus aureus [2], 8 µg/mL (≈ 11.5 µM); against Staphylococcus aureus [3] it was 4 µg/mL (≈ 5.76 µM).

For `Cn1cc(NC(=O)c2ccc(NC(=O)c3cc(NC(=O)c4cc5ccccc5cn4)cn3C)cc2)cc1C(=O)NCCN1CCC(O)CC1`, the values for the MIC in the assay with Staphylococcus aureus [17], against Staphylococcus aureus [2] and in the assay with Staphylococcus aureus [3] were 16 µg/mL (≈ 24.1 µM), 0.5 µg/mL (≈ 0.754 µM) and 0.5 µg/mL (≈ 0.754 µM), respectively.

In the assay with Mus musculus [6], `Cn1cc(NC(=O)c2cc3ccccc3cn2)cc1C(=O)Nc1ccc(C(=O)Nc2cn(C)c(C(=O)NCCN3CCOCC3)n2)cc1` returned an Efficacy of 1. Also, the minimal inhibitory concentration (MIC) with Staphylococcus aureus [1] (setting [20]) worked out at 0.13 µg/mL (≈ 0.2 µM); against Enterococcus faecium, 0.008 µg/mL (≈ 0.0123 µM); in the assay with Staphylococcus aureus [12], 0.008 µg/mL (≈ 0.0123 µM); in the assay with Staphylococcus aureus [2], 0.008 µg/mL (≈ 0.0123 µM); in the assay on Streptococcus pneumoniae it was 0.03 µg/mL (≈ 0.0462 µM); in the assay with Staphylococcus aureus [3] it was 0.008 µg/mL (≈ 0.0123 µM).

Consider `Cn1cc(NC(=O)c2ccc(NC(=O)c3cc(NC(=O)c4cc5ccccc5cn4)cn3C)cc2)cc1C(=O)NCCN1CCOCC1`, for which the Efficacy in the assay on Mus musculus [5] is reported as 0; in the assay with Mus musculus [6], 3; in the assay with Mus musculus [7] it was 5. The MIC in the assay on Staphylococcus aureus [18] is 0.13 µg/mL (≈ 0.2 µM); with Staphylococcus aureus [1] it was 1 µg/mL (≈ 1.54 µM); with Staphylococcus aureus [1] (setting [20]), 1 µg/mL (≈ 1.54 µM); in the assay on Staphylococcus aureus [19], 0.06 µg/mL (≈ 0.0925 µM); in the assay on Enterococcus faecium it was 1 µg/mL (≈ 1.54 µM); with Staphylococcus aureus [12], 0.25 µg/mL (≈ 0.385 µM). The MIC against Staphylococcus aureus [2], against Streptococcus pneumoniae and in the assay with Staphylococcus aureus [3] was 0.06 µg/mL (≈ 0.0925 µM) in each case.
